A selection: hits, their analogues and other compounds. The true share with any hit is near 0.95%.
CAL PDZ FP-1: untagged CAL PDZ binding inhibitors, primary screen, biochemical, fluorescence polarization, HTS | 300,000 compounds, 0.92% hits | Golgi-associated PDZ and coiled-coil motif-containing protein (Homo sapiens), Q9HD26 | inhibition, % at 24.9 µM | purified CAL PDZ, TMR-peptide fluorescence polarization, 1 h;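 active = mean inhibition of at least 30% with at least half of replicates also reaching 30%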;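 also: 0% = DMSO neutral control and 100% = excess unlabeled competitor peptide PRC23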
miR122 inh: miR-122 Renilla sensor signal increase in Huh7, primary screen, miR-122 inhibitor project, cell-based, single point, plate reader; activation (reporter increase), % at 12.5 µM; Huh7 miR-122 Renilla luciferase sensor, 48 h; neutral wells = 0, positive control = 100; AID 602342, 2012; 340,000 compounds, 0.3% hits;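 active = mean replicate activation score at least 90 and every replicate individually at or above 90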;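 also: higher luciferase means less miR-122 activity so hits act as miR-122 inhibitors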
CAL PDZ FP-2: CAL PDZ peptide-binding inhibitors, primary screen, biochemical, fluorescence polarization, Cer-tagged CAL PDZ, HTS; Golgi-associated PDZ and coiled-coil motif-containing protein (Homo sapiens), Q9HD26; AID 504414, 2011; 330,000 compounds, 0.02% hits; inhibition, % at 20 µM; purified CAL PDZ, TMR-peptide fluorescence polarization, 1 h;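 active = highest replicate inhibition of at least 40%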;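 also: plate controls were DMSO neutral control wells for no effect and unlabeled competitor peptide control wells for full effect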
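Material: tagged CAL PDZ domain; buffer or medium: 25 mM sodium phosphate pH 7.4, 150 mM NaCl, TCEP, IgG, Thesit; compound dosing: single point, 20 µM; schedule: 1 h incubation at room temperature before polarization reading; measured by: FP readout, S and P plane fluorescence; read-out basis: percent inhibition from loss of millipolarization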
PvdQ inh: P. aeruginosa PvdQ acylase inhibitors, primary screen, biochemical, fluorescence, plate reader and imaging, single point. 340,000 compounds, 0.063% hits. purified PvdQ acylase. inhibition, % at 10 µM. PvdQ acylase [Pseudomonas aeruginosa LESB58]. AID 488965, 2010; in the data active = inhibition above about 30%, passing the limit was not always enough;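 also: 0% = vehicle neutral wells and 100% = reference inhibitor wells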
Starred values were filed as active, the others as inactive; . = no result given; + = active, no number; [ ] = dose if it differs, or a comment.

SMILES | CAL PDZ FP-1 | miR122 inh | CAL PDZ FP-2 | PvdQ inh
Cc1cc(=O)c(C(=O)O)nn1-c1ccccc1C(F)(F)F | . | 4 | 0 | -12
Cc1cc(C)cc(NS(=O)(=O)c2ccc(NC(=S)NC(=O)c3ccc(Br)o3)cc2)c1 | . | 98* | -2 | 2
COc1ccc(CNC(=O)C(c2ccc(C)o2)N(Cc2cccs2)C(=O)Cc2cccs2)cc1 (stereo not given) | . | 158* | -1 | -4
O=C(Cc1cccc2ccccc12)Nc1cc(C(=O)O)cc(C(=O)O)c1 | 44* | 0 | -1 | -11
COc1ccc(C2NCCc3c2[nH]c2ccccc32)cc1COc1ccc(F)cc1 (stereo not given) | 11 | . | -3 | 39*
CCOC(=O)C1C(=O)NC(c2ccccc2)=NC1c1ccc(O)c(OC)c1 (stereo not given) | -4 | . | 0 | -7
N#Cc1ccc(CSC2=NCCN2)cc1 | -4 | . | 0 | 11
Cc1ccc(C)c2sc(NC(=O)C3CC3)nc12 | 3 | . | -1 | -19
CC(=O)c1cccc(OCc2cc(C(=O)N3CC4C[C@@H]5CC3C[C@H](C4)C5)no2)c1 | -2 | . | -2 | -9
Cc1cc(C)nc(N/C(=N\S(=O)(=O)Cc2ccccc2)Nc2ccccc2Br)n1 | -6 | 180* | -4 | -12
Cc1onc(-c2ccccc2)c1C(=O)OCC(=O)c1ccc[nH]1 | . | -9 | . | .
CCN1CC2=C(OC(N)=C(C#N)C2c2ccccc2)/C(=C\c2ccccc2)C1 (stereo not given) | -2 | -5 | . | 5
CCCNC(=O)NC[C@@H]1[C@@H](c2ccc(C3=CCCC3)cc2)[C@H](CO)N1C(=O)CC | . | 343*[16.7 µM] | . | .
Cn1c(=O)c2[nH]c(NN=Cc3ccccc3)nc2n(C)c1=O | 94* | -1 | 1 | -2
Nc1ccc(OCc2ccccc2)cc1[N+](=O)[O-] | -4 | . | 1 | 37*
COc1ccc(CSc2nnc(NC(C)=O)s2)cc1[N+](=O)[O-] | -1 | . | 2 | -8
O=C(Nc1ccc(S(=O)(=O)NCc2ccco2)cc1)c1ccc(F)cc1 | -1 | 39 | 0 | -12
NC(=O)NC(CC(=O)NNC(=O)c1cccs1)c1ccc(Cl)cc1 (stereo not given) | 31* | -8 | 1 | -17
O=C(NNS(=O)(=O)c1ccc(Cl)cc1)c1cccc(S(=O)(=O)N2CCOCC2)c1 | -7 | 249* | -1 | -12
COc1cc(/C=N/N(C)C2=NS(=O)(=O)c3ccccc32)cc(OC)c1OC | -7 | 1 | -1 | -9
COc1ccc(OCc2nnc(SCC(=O)Nc3cccc(C(C)=O)c3)o2)cc1 | . | 5 | -1 | -24
O=C(CSc1nnnn1-c1ccccc1)c1ccc(O)cc1O | 43* | 9 | -2 | -8
S=c1nc[nH]c2c1ncn2-c1ccccc1 | 48* | 7 | -1 | -18
CCN(CC)S(=O)(=O)c1ccc(NC(=S)NC(=O)CC(C)C)cc1 | 112* | . | -2 | -5
CCOC(=O)c1c(C)[nH]c(C)c1C(=O)CN1C(=O)NC2(CCCCCC2)C1=O | 35* | -4 | 0 | -8
SMILES | CAL PDZ FP-1 | miR122 inh | CAL PDZ FP-2 | PvdQ inh
Cc1cnc(NC(=O)NCC2CCCC(CNC(=O)Nc3ncc(C)s3)C2)s1 (stereo not given) | 67* | -1 | -1 | -16
CSc1ccc(S(=O)(=O)NC2CC3CCC2C3)cc1 (stereo not given) | -2 | 104* | 2 | -3
Cc1cccc(C)c1OCC(=O)Nc1cc(Cl)ccc1-n1cncn1 | -5 | . | -2 | 3
COc1ccc(/C(C#N)=C/c2cccnc2)cc1 | . | -4 | -5 | 74*
COc1ccc(Cn2c(=S)[nH]c3cc(OC)c(OC)cc3c2=O)cc1 | 0 | -3 | 1 | 7
O=C(O)C[C@H]1C[C@H]2c3cc(NC(=O)Nc4ccc(C(F)(F)F)cc4)ccc3O[C@H]2[C@@H](CO)O1 | . | 2[16.7 µM] | . | .
CCOC(=O)c1c(C)nsc1NCc1ccccc1 | 2 | . | -1 | -19
CC(=O)c1c(C)[nH]c(C(=O)COC(=O)c2c(-c3ccccc3)noc2C)c1C | 64* | 22 | 0 | -10
Cc1nn(-c2ccccc2)c2c1C(c1ccc(F)cc1F)C(C#N)=C(N)O2 (stereo not given) | 30* | -5 | -2 | -10
O=C(O)Cn1c(-c2ccccc2)cc2ccccc21 | 62* | -3 | 0 | -19
CCOC(=O)C1(Cc2ccc(Cl)cc2)CCN(C(=O)CCc2cnccn2)CC1 | -1 | -5 | 1 | 3
CCC(=NNS(=O)(=O)c1ccc(C)cc1)c1ccccc1 | . | -1 | . | .
CCCCN(C(=O)c1c(CC)noc1C)c1c(N)n(CC(C)C)c(=O)[nH]c1=O | 2 | -6 | 0 | -10
CC(=O)Nc1cccc(-c2nc3ccccc3[nH]2)c1 | -2 | 51 | -3 | -8
COc1ccc(NC(=O)c2ccc(CNS(=O)(=O)c3cccc(OC)c3)cc2)cc1 | 38* | 0 | -1 | -16
Clc1cccc2c1CCN(Cc1nc(-c3cnccn3)no1)C2 | 56* | . | . | -13
C/C=C/C(=O)OCC(=O)NC(=O)NC(C)C | 0 | 4 | -2 | -15
CN(c1ccccc1)S(=O)(=O)c1ccc2ccccc2c1 | -5 | -3 | 0 | -13
S=C1NC(c2ccccc2)=CC(c2ccccc2)N1 (stereo not given) | 5 | -4 | 0 | 5
C=CCN1C(=O)/C(=c2\sc3nc(=O)c(Cc4ccccc4Cl)nn3c2=O)c2ccccc21 | . | . | 0 | -15
Cc1ccc(S(=O)(=O)N2CCCCC2)cc1C(=O)NCCCN1CCOCC1 | -2 | 2 | 1 | -15
O=C(Nc1sc2c(c1C(=O)O)CCC2)c1ccco1 | -1 | 123* | 0 | -13
COc1ccc(C(CNC(=O)Cc2ccccc2)N2CCCCC2)cc1 (stereo not given) | -2 | 9 | -3 | 2
Cc1ccc(-n2c(CSc3nc(C)cc(C)n3)nnc2SCC(=O)NCc2ccco2)cc1 | 104* | -19 | 0 | -13
O=C(CN1CCC(n2nnc3cc(C(F)(F)F)ccc32)CC1)Nc1ccc2c(c1)OCCO2 | 49* | -8 | 0 | -15
SMILES | CAL PDZ FP-1 | miR122 inh | CAL PDZ FP-2 | PvdQ inh
COCc1nnc(NC(=O)C2CC(=O)N(c3ccc(C)c(Cl)c3)C2)s1 (stereo not given) | -1 | . | -2 | -9
O=C(O)CSCC(=O)N(Cc1ccccc1)c1nc(-c2ccccc2)c(-c2ccccc2)s1 | 44* | -4 | -1 | -14
O=C(NCc1nnc(SCC(=O)N2CCCCC2)o1)c1c(F)cccc1Cl | 78* | 0 | -1 | -17
O=C(c1ccc(Cl)c(S(=O)(=O)N2CCCCCC2)c1)N1CCOCC1 | -14 | -4 | -1 | -9
CN(c1ccc(C(=O)N2CCN(c3ccc(F)cc3)CC2)cc1)S(C)(=O)=O | 4 | -6 | 0 | -12
CCOC(=O)C1CCCCN1C(=O)c1cc2ccc(OC)cc2c2cc(OC)c(OC)cc12 (stereo not given) | -2 | 109* | -1 | 2
CCCN(CC(=O)Nc1cc(Cl)ccc1Cl)C(=O)c1ccccn1 | 6 | -5 | -6 | -7
Cc1ccc(S(=O)(=O)N2CCC(C(=O)OCC(=O)NCc3cccc(Cl)c3)CC2)cc1C | -1 | -5 | -2 | -7
